According to ChEMBL document CHEMBL1137710, “Synthesis and in vitro antitumor activity of new quinoxaline derivatives” (2009):

What was measured:
Type in all cases: functional
MDA-MB-435 = assay: Growth inhibition of human MDA-MB-435 cells after 48 hrs by sulforhodamine B assay; conditions: MDA-MB-435, 48 h
How it was run: (§1)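 NCI 60-human-tumor-cell-line panel, with compounds tested over a 5-log dose range. Values are taken from dose-response curves as log10 molar concentrations: GI50 is 50% net growth inhibition, TGI is total growth inhibition, and LC50 is 50% net cell death.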

[1] = Growth inhibition of human Hs 578T cells after 48 hrs by sulforhodamine B assay; how it was run: as §1
SF-295 = assay: Growth inhibition of human SF295 cells after 48 hrs by sulforhodamine B assay; conditions: SF-295, 48 h; how it was run: as §1
CAKI-1 = assay: Growth inhibition of human Caki1 cells after 48 hrs by sulforhodamine B assay; conditions: CAKI-1, 48 h; how it was run: as §1
SW-620 = assay: Growth inhibition of human SW620 cells after 48 hrs by sulforhodamine B assay; conditions: SW-620, 48 h
How it was run: (§2)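 Run in the NCI 60-human-tumour-cell-line panel, tested over a 5-log dose range. Dose–response curves gave three values per cell line, each as a log10 molar concentration: GI50 (50% inhibition of net cell growth), TGI (total inhibition of net growth) and LC50 (50% net cell death). The mean graph midpoint is the arithmetic mean over all lines, with insensitive lines entered at the highest concentration tested.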

K562 = assay: Growth inhibition of human K562 cells after 48 hrs by sulforhodamine B assay; conditions: K562, 48 h; how it was run: as §1
SK-MEL-28 = assay: Growth inhibition of human SK-MEL-28 cells after 48 hrs by sulforhodamine B assay; conditions: SK-MEL-28, 48 h; how it was run: as §1
TK-10 = assay: Growth inhibition of human TK10 cells after 48 hrs by sulforhodamine B assay; conditions: TK-10, 48 h; how it was run: as §2
U-251 = assay: Growth inhibition of human U251 cells after 48 hrs by sulforhodamine B assay; conditions: U-251, 48 h; how it was run: as §2
OVCAR-4 = assay: Growth inhibition of human OVCAR4 cells after 48 hrs by sulforhodamine B assay; conditions: OVCAR-4, 48 h; how it was run: as §1
LOX IMVI = assay: Growth inhibition of human LOXIMVI cells after 48 hrs by sulforhodamine B assay; how it was run: as §1
PC-3 = assay: Growth inhibition of human PC3 cells after 48 hrs by sulforhodamine B assay; conditions: PC-3, 48 h; how it was run: as §1
MCF7 = assay: Anticancer activity against human MCF7 cells assessed as cell growth at 100 uM after 48 hrs by sulforhodamine B assay; conditions: MCF7, 48 h, read-out: Activity
NCI/ADR-RES = assay: Growth inhibition of human NCI/ADR-RES cells after 48 hrs by sulforhodamine B assay; how it was run: as §1
SF-268 = assay: Growth inhibition of human SF268 cells after 48 hrs by sulforhodamine B assay; conditions: SF-268, 48 h; how it was run: as §1
HCT-116 = assay: Growth inhibition of human HCT116 cells after 48 hrs by sulforhodamine B assay; conditions: HCT-116, 48 h; how it was run: as §1
OVCAR-5 = assay: Growth inhibition of human OVCAR5 cells after 48 hrs by sulforhodamine B assay; conditions: OVCAR-5, 48 h; how it was run: as §1
A549 = assay: Growth inhibition of human A549 cells after 48 hrs by sulforhodamine B assay; conditions: A549, 48 h; how it was run: as §1
NCI-H460 = assay: Anticancer activity against human NCI-H460 cells assessed as cell growth at 100 uM after 48 hrs by sulforhodamine B assay; conditions: NCI-H460, 48 h, read-out: Activity
SK-MEL-5 = assay: Growth inhibition of human SK-MEL-5 cells after 48 hrs by sulforhodamine B assay; conditions: SK-MEL-5, 48 h; how it was run: as §1
IGROV-1 = assay: Growth inhibition of human IGROV1 cells after 48 hrs by sulforhodamine B assay; conditions: IGROV-1, 48 h; how it was run: as §1
786-0 = assay: Growth inhibition of human 786-0 cells after 48 hrs by sulforhodamine B assay; conditions: 786-0, 48 h; how it was run: as §1
COLO 205 = assay: Growth inhibition of human COLO205 cells after 48 hrs by sulforhodamine B assay; conditions: COLO 205, 48 h; how it was run: as §1
MDA-MB-231 = assay: Growth inhibition of human MDA-MB-231 cells after 48 hrs by sulforhodamine B assay; conditions: MDA-MB-231, 48 h; how it was run: as §1
NCI-H522 = assay: Growth inhibition of human NCI-H522 cells after 48 hrs by sulforhodamine B assay; conditions: NCI-H522, 48 h; how it was run: as §1
M14 = assay: Growth inhibition of human M14 cells after 48 hrs by sulforhodamine B assay; conditions: M14, 48 h; how it was run: as §1
OVCAR-8 = assay: Growth inhibition of human OVCAR8 cells after 48 hrs by sulforhodamine B assay; conditions: OVCAR-8, 48 h; how it was run: as §1
NCI-H322M = assay: Growth inhibition of human NCI-H322M cells after 48 hrs by sulforhodamine B assay; how it was run: as §1
DU-145 = assay: Growth inhibition of human DU145 cells after 48 hrs by sulforhodamine B assay; conditions: DU-145, 48 h; how it was run: as §1
RXF 393 = assay: Growth inhibition of human RXF393 cells after 48 hrs by sulforhodamine B assay; conditions: RXF 393, 48 h; how it was run: as §1
[2] = read-out: pLC50 (the source's name) (converted)

COc1cc(OC)cc(Oc2nc3cc(N)cc(N)c3nc2-c2ccccc2)c1
GI50 (MDA-MB-435): 0.389 µM | CC50 (MDA-MB-435; [2]): 5.01 µM | TGI (MDA-MB-435; read-out: pTGI (converted)): 1.82 µM | GI50 [1]: 1.32 µM | CC50 [1, 2]: 25.7 µM | TGI ([1]; read-out: pTGI (converted)): 4.17 µM | GI50 (SF-295): 2.19 µM | TGI (SF-295; read-out: pTGI (converted)): 8.51 µM | GI50 (CAKI-1): 16.2 µM | CC50 (CAKI-1; [2]): 79.4 µM | TGI (CAKI-1; read-out: pTGI (converted)): 36.3 µM | GI50 (SW-620): 2.24 µM | CC50 (SW-620; [2]): 31.6 µM | TGI (SW-620; read-out: pTGI (converted)): 10.2 µM | GI50 (K562): 3.8 µM | TGI (K562; read-out: pTGI (converted)): 32.4 µM | GI50 (SK-MEL-28): 3.16 µM | CC50 (SK-MEL-28; [2]): 38.9 µM | TGI (SK-MEL-28; read-out: pTGI (converted)): 15.5 µM | GI50 (TK-10): 28.2 µM | CC50 (TK-10; [2]): > 100 µM | TGI (TK-10; read-out: pTGI (converted)): 57.5 µM | GI50 (U-251): 2.63 µM | TGI (U-251; read-out: pTGI (converted)): 10.7 µM | GI50 (OVCAR-4): 2.88 µM | CC50 (OVCAR-4; [2]): 58.9 µM | TGI (OVCAR-4; read-out: pTGI (converted)): 16.2 µM | GI50 (LOX IMVI): 2.95 µM | TGI (LOX IMVI; read-out: pTGI (converted)): 12.9 µM | GI50 (PC-3): 10.2 µM | CC50 (PC-3; [2]): 72.4 µM | TGI (PC-3; read-out: pTGI (converted)): 27.5 µM | growth at 100 µM (MCF7): 0% | GI50 (NCI/ADR-RES): 1.12 µM | CC50 (NCI/ADR-RES; [2]): 18.2 µM | TGI (NCI/ADR-RES; read-out: pTGI (converted)): 3.89 µM | GI50 (SF-268): 1.74 µM | TGI (SF-268; read-out: pTGI (converted)): 7.08 µM | GI50 (HCT-116): 2.34 µM | TGI (HCT-116; read-out: pTGI (converted)): 10 µM | GI50 (OVCAR-5): 3.24 µM | CC50 (OVCAR-5; [2]): 40.7 µM | TGI (OVCAR-5; read-out: pTGI (converted)): 16.2 µM | GI50 (A549): 2.88 µM | TGI (A549; read-out: pTGI (converted)): 13.2 µM | growth at 100 µM (NCI-H460): 2% | GI50 (SK-MEL-5): 1.91 µM | CC50 (SK-MEL-5; [2]): 24.5 µM | TGI (SK-MEL-5; read-out: pTGI (converted)): 6.46 µM | GI50 (IGROV-1): 2.63 µM | CC50 (IGROV-1; [2]): 38 µM | TGI (IGROV-1; read-out: pTGI (converted)): 12.3 µM | GI50 (786-0): 15.1 µM | CC50 (786-0; [2]): > 100 µM | TGI (786-0; read-out: pTGI (converted)): 41.7 µM | GI50 (COLO 205): 10.7 µM | TGI (COLO 205; read-out: pTGI (converted)): 22.4 µM | GI50 (MDA-MB-231): 3.98 µM | CC50 (MDA-MB-231; [2]): 87.1 µM | TGI (MDA-MB-231; read-out: pTGI (converted)): 21.9 µM | GI50 (NCI-H522): 0.891 µM | TGI (NCI-H522; read-out: pTGI (converted)): 4.27 µM | GI50 (M14): 1.58 µM | CC50 (M14; [2]): 28.8 µM | TGI (M14; read-out: pTGI (converted)): 7.76 µM | GI50 (OVCAR-8): 2.88 µM | CC50 (OVCAR-8; [2]): 50.1 µM | TGI (OVCAR-8; read-out: pTGI (converted)): 16.2 µM | GI50 (NCI-H322M): 2.24 µM | TGI (NCI-H322M; read-out: pTGI (converted)): 15.1 µM | GI50 (DU-145): 21.9 µM | CC50 (DU-145; [2]): > 100 µM | TGI (DU-145; read-out: pTGI (converted)): 57.5 µM | GI50 (RXF 393): 5.37 µM | CC50 (RXF 393; [2]): 44.7 µM | TGI (RXF 393; read-out: pTGI (converted)): 18.2 µM
